Legend:
[1] = test system: Pseudomonas aeruginosa; assay: Minimum antimicrobial inhibitory concentration against Pseudomonas aeruginosa MGH-2; type: functional
Summary of the method: (§1)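 Serial twofold tube dilution in tryptose phosphate broth. Each compound was prepared as a 1000 μg/mL aqueous stock and diluted in double-strength broth, then 2×10^5 cells were added. Tubes were incubated aerobically at 37 °C for 24 h. The MIC was taken as the lowest concentration with no visible growth.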

[2] = test system: Streptococcus mutans; assay: Minimum plaque inhibitory concentration using a standard test organism, Streptococcus mutans OMZ-61; type: functional, organism-based
Summary of the method: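 Ceramic hydroxylapatite plates were soaked twice for 1 min each in compound at […] (aqueous), air-dried and rinsed, then hung in sucrose beef-extract medium (pH 7.0) inoculated with late-log S. mutans OMZ-61. Incubation was anaerobic at 37 °C for 24 h, and treatment plus reinoculation were repeated for a second 24 h. Plaque was stained with 1% FD&C Red No. 3 and scored visually. The value is the lowest concentration giving no plaque while medium growth matched control.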

[3] = test system: Escherichia coli; assay: Antimicrobial minimum inhibitory concentration against Escherichia coli AB1932-1; type: functional; summary of the method: as §1
[4] = test system: Klebsiella pneumoniae; assay: Minimum inhibitory concentration against Klebsiella pneumonia 39645; type: functional; summary of the method: as §1
[5] = test system: Staphylococcus aureus; assay: Minimum antimicrobial inhibitory concentration against Staphylococcus aureus; type: functional; summary of the method: as §1
[6] = test system: Proteus mirabilis; assay: Minimum antimicrobial inhibitory concentration against Proteus mirabilis MGH-1; type: functional; summary of the method: as §1
[7] = test system: Escherichia coli; assay: Minimum inhibitory concentration against Escherichia coli (Vogel); type: functional; summary of the method: as §1
[8] = test system: Escherichia coli; assay: Antimicrobial minimum inhibitory concentration against Escherichia coli 100/B22; type: functional; summary of the method: as §1

| Structure (SMILES) | MIC [1] [µg/mL] | Concentration [2] [%] | MIC [3] [µg/mL] | MIC [4] [µg/mL] | MIC [5] [µg/mL] | MIC [6] [µg/mL] | MIC [7] [µg/mL] | MIC [8] [µg/mL] |
| --- | --- | --- | --- | --- | --- | --- | --- | --- |
| CS(=O)(=O)O.CS(=O)(=O)O.Clc1ccc(N=c2ccn(CCCCn3ccc(=Nc4ccc(Cl)cc4)cc3)cc2)cc1 | > 125 | > 1 | 7.8 | > 250 | 7.8 | > 250 | 15.6 | 15.6 |
| Br.Br.N=c1ccn(CCCCCCCCCCn2ccc(=N)cc2)cc1 | 500 | > 1 | 31.3 | 250 | 7.8 | > 500 | 62.5 | 62.5 |
| Br.Br.CCCCCCN=c1ccn(CCCCCCCCCn2ccc(=NCCCCCC)cc2)cc1 | 125 | > 1 | 2 | 3.9 | 0.4 | 125 | 2 | 2 |
| CCCCCCCCN=c1ccn(CCCCCCn2ccc(=NCCCCCCCC)cc2)cc1.Cl.Cl | 31.3 | 0.004 | 0.5 | 2 | 0.2 | 15.6 | 1 | 0.5 |
| Br.Br.Clc1ccc(N=c2ccn(CCCCCn3ccc(=Nc4ccc(Cl)cc4)cc3)cc2)cc1 | > 125 | > 1 | 31.3 | > 125 | 7.8 | > 125 | 125 | 125 |
| Br.Br.CCCCCCN=c1ccn(CCCCCCCCn2ccc(=NCCCCCC)cc2)cc1 | 125 | > 1 | 2 | 7.8 | 0.2 | > 250 | 3.9 | 3.9 |
| Br.Br.c1cn(CCCCCCn2ccc(=NC3CCCCC3)cc2)ccc1=NC1CCCCC1 | > 125 | > 1 | 125 | > 125 | 15.6 | > 125 | > 125 | > 125 |
| Br.Br.c1cn(CCCCCCCCCn2ccc(=NC3CCCCC3)cc2)ccc1=NC1CCCCC1 | 500 | > 1 | 31.3 | 125 | 1 | > 500 | 31.3 | 31.3 |
| Br.Br.CCCCC(CC)CN=c1ccn(CCCCCCCCn2ccc(=NCC(CC)CCCC)cc2)cc1 (stereo unspecified) | 125 | 0.004 | 1 | 7.8 | 0.3 | 125 | 3.9 | 2 |
| Br.Br.CCCCC(CC)CN=c1ccn(CCCCCCCCCCCCn2ccc(=NCC(CC)CCCC)cc2)cc1 (stereo unspecified) | 3.9 | 0.004 | 1 | 2 | 0.5 | 3.9 | 1 | 1 |
| Br.Br.CCCCCCN=c1ccn(CCCCCCCn2ccc(=NCCCCCC)cc2)cc1 | > 125 | > 1 | 7.8 | 15.6 | 0.4 | > 125 | 15.6 | 7.8 |
| Br.Br.CCCCC(CC)CN=c1ccn(CCCCCCn2ccc(=NCC(CC)CCCC)cc2)cc1 (stereo unspecified) | > 250 | > 1 | 2 | 125 | 0.5 | > 125 | 7.8 | 3.9 |
| Br.Br.CCCCCCCCCCCCN=c1ccn(CCCCCCCCCn2ccc(=NCCCCCCCCCCCC)cc2)cc1 | > 62.5 | 0.1 | > 62.5 | > 62.5 | 7.8 | 62.5 | 62.5 | 62.5 |
| Br.Br.CCCCCCCCCCN=c1ccn(CCCCCCCCCCn2ccc(=NCCCCCCCCCC)cc2)cc1 | 15.6 | 0.01 | 15.6 | 31.3 | 2 | 7.8 | 7.8 | 15.6 |
| Br.Br.CCCCCCCCCCN=c1ccn(CCCCCCCCCn2ccc(=NCCCCCCCCCC)cc2)cc1 | 7.8 | 0.01 | 7.8 | 15.6 | 1 | 7.8 | 2 | 3.9 |
| Br.Br.CCCCCCN=c1ccn(CCCCCn2ccc(=NCCCCCC)cc2)cc1 | > 125 |  | 31.3 | > 125 | 2 | > 250 | 125 | 62.5 |
| Br.Br.Fc1ccc(N=c2ccn(CCCCCCn3ccc(=Nc4ccc(F)cc4)cc3)cc2)cc1 | > 62.5 | > 1 | 15.6 | > 125 | 15.6 | > 125 | 31.3 | 15.6 |

| Structure (SMILES) | MIC [1] [µg/mL] | Concentration [2] [%] | MIC [3] [µg/mL] | MIC [4] [µg/mL] | MIC [5] [µg/mL] | MIC [6] [µg/mL] | MIC [7] [µg/mL] | MIC [8] [µg/mL] |
| --- | --- | --- | --- | --- | --- | --- | --- | --- |
| Br.Br.CCCCCCCN=c1ccn(CCCCn2ccc(=NCCCCCCC)cc2)cc1 | > 250 | > 1 | 7.8 | > 125 | 1 | > 250 | 31.3 | 15.6 |
| Br.Br.c1cn(CCCCCCCCCCn2ccc(=NC3CCCCC3)cc2)ccc1=NC1CCCCC1 | > 125 | > 1 | 7.8 | > 125 | 0.2 | > 125 | 15.6 | 15.6 |
| Br.Br.CCCCCCN=c1ccn(CCCCCCn2ccc(=NCCCCCC)cc2)cc1 | > 125 | 1 | 7.8 | 125 | 0.5 | > 250 | 31.3 | 7.8 |
| Br.Br.CCCCC(CC)CN=c1ccn(CCCCCCCCCn2ccc(=NCC(CC)CCCC)cc2)cc1 (stereo unspecified) | 125 | 0.004 | 1 | 7.8 | 0.3 | 125 | 1 | 1 |
| Br.Br.c1cn(CCCCCn2ccc(=NC3CCCCC3)cc2)ccc1=NC1CCCCC1 | > 500 | > 1 | > 500 | > 500 | 125 | > 500 | > 500 | > 500 |
| CCCCCCN=c1ccn(CCCCCCCCCCCCn2ccc(=NCCCCCC)cc2)cc1.Cl.Cl | 15.6 | 0.01 | 1 | 1 | 0.2 | 7.8 | 1 | 0.5 |
| Br.Br.CCCCCCCCCCCCN=c1ccn(CCCCCCCn2ccc(=NCCCCCCCCCCCC)cc2)cc1 | 62.5 | 0.1 | 62.5 | > 62.5 | 3.9 | 62.5 | 62.5 | 62.5 |
| Br.Br.CCCCCCCCCCN=c1ccn(CCCCCCCCn2ccc(=NCCCCCCCCCC)cc2)cc1 | 7.8 | 0.01 | 7.8 | 3.9 | 1 | 7.8 | 2 | 3.9 |
| CCCCCCCN=c1ccn(CCCCCCCCCCCCCCn2ccc(=NCCCCCCC)cc2)cc1.Cl.Cl | 2 | 0.01 | 1 | 3.9 | 1 | 3.9 | 2 | 1 |
| Br.Br.CCCCCCCCCCN=c1ccn(CCCCCCCCCCCCn2ccc(=NCCCCCCCCCC)cc2)cc1 | 15.6 | 0.1 | 31.3 | 31.3 | 2 | 15.6 | 7.8 | 15.6 |
| Br.Br.CCCCCCCCCCCCN=c1ccn(CCCCCCCCCCn2ccc(=NCCCCCCCCCCCC)cc2)cc1 | > 62.5 | 0.1 | > 62.5 | > 62.5 | 15.6 | > 62.5 | > 62.5 | > 62.5 |
| Br.Br.N=c1ccn(CCCCCCCCn2ccc(=N)cc2)cc1 | > 500 | > 1 | 125 | > 500 | 31.3 | > 500 | 125 | 250 |
| Br.Br.Clc1ccc(N=c2ccn(CCCCCCCn3ccc(=Nc4ccc(Cl)cc4)cc3)cc2)cc1 | > 125 | > 1 | 125 | > 125 | 1 | > 125 | 3.9 | 3.9 |
| Br.Br.CCCCCCN=c1ccn(CCCCn2ccc(=NCCCCCC)cc2)cc1 | > 250 |  | 62.5 | > 125 | 7.8 | > 125 | 125 | 125 |
| Br.Br.N=c1ccn(CCCCCCCCCCCCn2ccc(=N)cc2)cc1 | > 62.5 | > 1 |  | > 62.5 | 2 | > 125 | > 62.5 |  |
| Br.Br.CCCCCCCCCCCCN=c1ccn(CCCCCCCCCCCCn2ccc(=NCCCCCCCCCCCC)cc2)cc1 | > 62.5 | 0.1 | > 62.5 | > 62.5 | 31.3 | > 62.5 | > 62.5 | > 62.5 |
| Br.Br.N=c1ccn(CCCCCCCCCn2ccc(=N)cc2)cc1 | > 500 | > 1 |  | 500 | 31.3 | > 500 | 250 |  |
